Laboratory results reported in ChEMBL document CHEMBL1156979, “The impact of polyether chain length on the iron clearing efficiency and physiochemical properties of desferrithiocin analogues” (J Med Chem, 2010).
Activity calls are given as the source filed them. No cut-off for these calls is given here.

How the values were obtained:
Rattus norvegicus [1] = assay: Iron-clearing efficiency in non-iron-overloaded and bile duct-cannulated Sprague-Dawley rat at 300 umol/kg, po after 48 hrs relative to control; assay type: functional
Summary of the method: (§1)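 Non-iron-overloaded male Sprague-Dawley rats (400–450 g), bile duct-cannulated, given a single oral dose of 300 μmol/kg, either by gavage as monosodium salt or in capsules. Bile was collected at 3 h intervals for up to 48 h and urine every 24 h. Iron was measured by flame absorption spectroscopy. ICE = 24-h iron excretion of treated rats minus controls, divided by theoretical output (2:1 ligand:iron); percent. Mean ± SEM; one-tailed t-test.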

Rattus norvegicus [2] = assay: Iron-clearing efficiency in non-iron-overloaded and bile duct-cannulated Sprague-Dawley rat assessed as bile iron excretion at 300 umol/kg, po after 48 hrs relative to control; assay type: functional
Summary of the method: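 Male Sprague-Dawley rats (400–450 g), non-iron-overloaded and bile duct-cannulated, were dosed orally at 300 μmol/kg, either by gavage as the monosodium salt (1 equiv NaOH added to the free acid in distilled water) or in capsules. Bile was collected at 3 h intervals for up to 48 h and urine at 24 h intervals. Iron efficiency was calculated as treated minus control iron excretion, divided by the theoretical output for a 2:1 ligand:iron complex, expressed as %; values are mean ± SEM.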

Rattus norvegicus [3] = assay: Iron-clearing efficiency in non-iron-overloaded and bile duct-cannulated Sprague-Dawley rat assessed as urine iron excretion at 300 umol/kg, po after 48 hrs relative to control; assay type: functional
Rattus norvegicus [4] = assay: Toxicity in Sprague-Dawley rat assessed as histopathological examination at 384 umol/kg, po qd for 10 days measured after 24 hrs last post dose; assay type: organism-based; conditions: in vivo
Summary of the method: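 Male Sprague-Dawley rats (300–350 g), fasted overnight, were dosed orally once daily for 10 d. Dosing was 384 μmol/kg/d (capsules or by gavage as monosodium salt) or 192 μmol/kg/d (capsules). Age-matched untreated controls. Rats were euthanized 24 h after the last dose (day 11), and extensive tissues were examined histopathologically.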

Rattus norvegicus [5] = assay: Iron-clearing efficiency in non-iron-overloaded and bile duct-cannulated Sprague-Dawley rat assessed as reduction of renal iron content at 384 umol/kg, po qd for 10 days administered as gelatin capsules relative to control; assay type: functional; parameters: scale not given: the % may be the effect or the level left
Rattus norvegicus [6] = assay: Iron-clearing efficiency in non-iron-overloaded and bile duct-cannulated Sprague-Dawley rat assessed as reduction of renal iron content at 384 umol/kg, po qd for 10 days administered as monosodium salt relative to control; assay type: functional; parameters: scale not given: the % may be the effect or the level left
Rattus norvegicus [7] = assay: Iron-clearing efficiency in non-iron-overloaded and bile duct-cannulated Sprague-Dawley rat assessed as reduction of liver iron content at 384 umol/kg, po qd for 10 days administered as gelatin capsules relative to control; assay type: functional; parameters: scale not given: the % may be the effect or the level left
Rattus norvegicus [8] = assay: Iron-clearing efficiency in non-iron-overloaded and bile duct-cannulated Sprague-Dawley rat assessed as reduction of liver iron content at 384 umol/kg, po qd for 10 days administered as monosodium salt relative to control; assay type: functional; parameters: scale not given: the % may be the effect or the level left
Rattus norvegicus [9] = assay: Iron-clearing efficiency in non-iron-overloaded and bile duct-cannulated Sprague-Dawley rat assessed as reduction of cardiac iron content at 384 umol/kg, po qd for 10 days administered as gelatin capsules relative to control; assay type: functional, Heart; parameters: scale not given: the % may be the effect or the level left
Rattus norvegicus [10] = assay: Iron-clearing efficiency in non-iron-overloaded and bile duct-cannulated Sprague-Dawley rat assessed as reduction of cardiac iron content at 384 umol/kg, po qd for 10 days administered as monosodium salt relative to control; assay type: functional, Heart; parameters: scale not given: the % may be the effect or the level left
Rattus norvegicus [11] = assay: Toxicity in Sprague-Dawley rat assessed as histopathological examination at 384 umol/kg, po qd for 10 days; conditions: in vivo, 240 h
[12] = Ratio of iron-clearing efficiency in iron-overloaded Cebus apella at 75 umol/kg, po to iron-clearing efficiency in non-iron-overloaded and bile duct-cannulated Sprague-Dawley rat at 300 umol/kg, po after 48 hrs; assay type: functional, organism-based
Summary of the method: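 Iron-overloaded Cebus apella (3.5–4 kg; iv iron dextran to about 500 mg Fe/kg, ≥60 days before use) dosed orally at 75 μmol/kg, by gavage as monosodium salt (1 equiv NaOH in distilled water) or in capsules. Feces and urine collected every 24 h from 4 days pre-drug to 5 days post-drug; iron by flame absorption spectroscopy. ICE = 2-day post-drug iron minus 4-day baseline average, divided by theoretical output (2:1 ligand:iron); percent. Performance ratio = mean primate ICE/rodent ICE.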

Rattus norvegicus [13] = assay: Iron-clearing efficiency in non-iron-overloaded and bile duct-cannulated Sprague-Dawley rat assessed as time required to maximum bile iron excretion at 300 umol/kg, po after 12 to 15 hrs; assay type: functional, organism-based; summary of the method: as §1
Rattus norvegicus [14] = assay: Iron-clearing efficiency in non-iron-overloaded and bile duct-cannulated Sprague-Dawley rat assessed as bile iron excretion at 300 umol/kg, po up to 48 hrs; assay type: functional, organism-based; summary of the method: as §1
Sapajus apella [15] = assay: Iron-clearing efficiency in iron-overloaded Cebus apella assessed as reduction of liver iron stores at 384 umol/kg, po qd for 28 days; assay type: functional, organism-based
Rattus norvegicus [16] = assay: Iron-clearing efficiency in non-iron-overloaded and bile duct-cannulated Sprague-Dawley rat assessed as reduction of pancreatic iron content at 384 umol/kg, po qd for 10 days administered as monosodium salt; assay type: functional, organism-based
Summary of the method: (§2)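 Male Sprague-Dawley rats (300–350 g) were fasted overnight and dosed orally once daily for 10 d. Dosing was 384 μmol/kg/d in gelatin capsules (n = 5) or by gavage as monosodium salt (n = 10), or 192 (n = 6) or 384 μmol/kg/d (n = 5) in capsules. Rats were fed ~3 h post-dose. Age-matched untreated controls (n = 12). Kidney, liver, heart and pancreas were taken on day 11, wet-ashed (120 °C, then H2O2), and iron was measured by flame absorption spectroscopy.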

Rattus norvegicus [17] = assay: Iron-clearing efficiency in non-iron-overloaded and bile duct-cannulated Sprague-Dawley rat assessed as reduction of pancreatic iron content at 384 umol/kg, po qd for 10 days administered as gelatin capsules; assay type: functional, organism-based; summary of the method: as §2
Rattus norvegicus [18] = assay: Iron-clearing efficiency in non-iron-overloaded and bile duct-cannulated Sprague-Dawley rat assessed as reduction of liver iron stores at 384 umol/kg, po qd for 10 days
Sapajus apella [19] = assay: Iron-clearing efficiency in iron-overloaded Cebus apella at 150 umol/kg, po measured daily once for 2 days by flame absorption spectroscopy relative to control; assay type: functional
Sapajus apella [20] = assay: Iron-clearing efficiency in iron-overloaded Cebus apella assessed as feces iron excretion at 150 umol/kg, po measured daily once for 5 days by lame absorption spectroscopy relative to control; assay type: functional
Sapajus apella [21] = assay: Iron-clearing efficiency in iron-overloaded Cebus apella assessed as urine iron excretion at 150 umol/kg, po measured daily once for 5 days by lame absorption spectroscopy relative to control; assay type: functional
Rattus norvegicus [22] = assay: Iron-clearing efficiency in non-iron-overloaded and bile duct-cannulated Sprague-Dawley rat assessed as time required to maximum bile iron excretion at 300 umol/kg, po; assay type: functional; summary of the method: as §1
Rattus norvegicus [23] = assay: Iron-clearing efficiency in non-iron-overloaded and bile duct-cannulated Sprague-Dawley rat assessed as complete bile iron excretion at 300 umol/kg, po; assay type: functional; summary of the method: as §1

## COCCOCCOc1ccc(C2=N[C@@](C)(C(=O)O)CS2)c(O)c1 [SP-420]
Rattus norvegicus [1]
  Activity: 26.7%
Rattus norvegicus [2]
  Activity: 97%
Rattus norvegicus [3]
  Activity: 3%
Rattus norvegicus [4]
  Activity: Non-toxic
Rattus norvegicus [5]
  Activity: 7.4%
Rattus norvegicus [6]
  Activity: 24.8%
Rattus norvegicus [7]
  Activity: >35%
Rattus norvegicus [8]
  Activity: >35%
Rattus norvegicus [9]
  Activity: 6.9%
Rattus norvegicus [10]
  Activity: 9.9%
Rattus norvegicus [11]
  Activity: Toxic

## COCCOCCOc1ccc(C2=N[C@@](C)(C(=O)O)CS2)c(O)c1
[12]
  Ratio: 1
Rattus norvegicus [13]
  Activity: inactive
Rattus norvegicus [14]
  Activity: Active
Sapajus apella [15]
  Activity: Active
Rattus norvegicus [16]
  Activity: Active
Rattus norvegicus [17]
  Activity: inactive
Rattus norvegicus [18]
  Activity: Active

## C[C@]1(C(=O)[O-])CSC(c2ccc(O)cc2O)=N1.[Na+] [DEFERITRIN SODIUM]
Sapajus apella [19]
  Activity: 16.8%
Sapajus apella [20]
  Activity: 88%
Sapajus apella [21]
  Activity: 12%
Rattus norvegicus [22]
  Time: 3 h
Rattus norvegicus [23]
  Time: 9 h

## COc1ccc(C2=N[C@@](C)(C(=O)[O-])CS2)c(O)c1.[Na+]
Sapajus apella [19]
  Activity: 24.4%
Sapajus apella [20]
  Activity: 91%
Sapajus apella [21]
  Activity: 9%
